# Test results reported in ChEMBL document CHEMBL4342478, “Discovery of Potent N-Ethylurea Pyrazole Derivatives as Dual Inhibitors of Trypanosoma brucei and Trypanosoma cruzi” (ACS Med Chem Lett, 2020).
# Calls of active or inactive are those of the source. The calls are words filed in the database; no cut-off is given here.
# What was measured:
# [1] = Selectivity index, ratio of cytotoxicity against rat H9C2 cells to IC50 for antitrypanosomal activity against Trypanosoma cruzi infected in rat H9C2 cells; format: toxicity, cell-based; conditions: read-out: Selectivity Index
# [2] = system: Trypanosoma cruzi; assay: Antitrypanosomal activity against Trypanosoma cruzi infected in rat H9C2 cells by DRAQ5 DNA dye based imaging analysis; format: functional, organism-based
# Outline: (§1)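 IC50 values are the mean of two independent experiments. The T. b. brucei assay uses free parasites. The T. cruzi assay uses intracellular parasites in H9c2 host cells.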
# [3] = system: Trypanosoma brucei brucei; assay: Antitrypanosomal activity against Trypanosoma brucei brucei BS427 after 48 hrs by resazurin dye based fluorescence assay; format: functional, organism-based; outline: as §1
# [4] = Selectivity index, ratio of IC50 for human HEK293 cells incubated for 69 hrs by resazurin dye based fluorescence analysis to IC50 for antitrypanosomal activity against Trypanosoma brucei brucei BS427; format: toxicity; conditions: read-out: Ratio IC50
# [5] = system: Plasmodium falciparum; assay: Antiplasmodial activity against erythrocytic stage of Plasmodium falciparum after 48 hrs by [3H]-hypoxanthine incorporation assay; format: functional, organism-based
# [6] = system: Trypanosoma cruzi; assay: Antitrypanosomal activity against Trypanosoma cruzi Tulahuen C2C4 trypomastigotes infected in rat L6 cells after 96 hrs by photometric analysis; format: functional, organism-based
# [7] = system: Trypanosoma brucei rhodesiense; assay: Antitrypanosomal activity against blood stream form of Trypanosoma brucei rhodesiense STIB900 after 72 hrs by Alamar blue based fluorometric assay; format: functional, organism-based
# [8] = system: Leishmania donovani; assay: AntiLeishmanial activity against amastigote form of Leishmania donovani MHOM/ET/67/L82 after 72 hrs by Alamar blue dye based fluorometric analysis; format: functional, organism-based
# [9] = Metabolic stability in human liver microsomes; format: ADME, Microsome
# [10] = Kinetic solubility of compound at pH 2 to 6.5 by nephelometry; format: physicochemical; conditions: buffer, read-out: Kinetic_solubility
# [11] = system: Trypanosoma cruzi; assay: Antitrypanosomal activity against Trypanosoma cruzi Tulahuen C4 infected in mouse 3T3 cells by Hoechst/HCS CellMask green dye based assay; format: functional, organism-based; conditions: Tulahuen C4, NIH3T3
# [12] = Selectivity index, ratio of cytotoxicity against mouse 3T3 cells to IC50 for antitrypanosomal activity against Trypanosoma cruzi Tulahuen C4 infected in mouse 3T3 cells; format: toxicity, cell-based; conditions: read-out: Selectivity Index
# [13] = system: Trypanosoma cruzi; assay: Trypanosomacidal activity against Trypanosoma cruzi strain Y trypomastigotes assessed as reduction in number of infected cells at faster rate at 20 uM measured for 24 to 96 hrs by Hoechst 33342 staining based fluorescence imaging assay; format: functional, organism-based
# [14] = Selectivity index, ratio of cytotoxicity against human HEK293 cells to IC50 for antitrypanosomal activity against bloodstream form of Trypanosoma brucei brucei Lister 427; format: toxicity, cell-based; conditions: read-out: Selectivity Index
# Outline: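 Ratio of HEK293 cytotoxicity to the IC50 against free, non-intracellular T. b. brucei parasites. IC50 values are the average of two independent experiments.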
# [15] = system: Trypanosoma brucei brucei; assay: Antitrypanosomal activity against bloodstream form of Trypanosoma brucei brucei Lister 427; format: functional, organism-based
# [16] = Trypanosoma brucei, BS427, 48 h, read-out: IC50
smiles,measurement,setting,value
O=C(NCCn1ccc(-c2ccccc2)n1)N1CC[C@H](F)C1,selectivity ratio,[1],200
same,IC50,[2],250 nM
same,IC50,[3]; [16],61 nM
same,selectivity ratio at 69 h,[4],1300
CC(Cn1ccc(-c2ccccc2)n1)NC(=O)N1CCCCC1 (stereo not given),selectivity ratio,[1],50
same,IC50,[2],1000 nM
same,IC50,[3]; [16],640 nM
same,selectivity ratio at 69 h,[4],131
COc1cccc(-c2ccn(CCNC(=O)N3CCCCC3)n2)c1,selectivity ratio,[1],13
same,IC50,[2],4000 nM
same,IC50,[3]; [16],1200 nM
same,selectivity ratio at 69 h,[4],67
Cc1cccc(-c2ccn(CCNC(=O)N3CCCCC3)n2)c1,selectivity ratio,[1],158
same,IC50,[2],320 nM
same,IC50,[3]; [16],360 nM
same,selectivity ratio at 69 h,[4],232
O=C(NCCn1ccc(-c2ccccc2)n1)N1CCCC1,IC50,[3]; [16],650 nM
same,selectivity ratio at 69 h,[4],128
O=C(NCCn1ccc(-c2ccccc2)n1)N1CCCCCC1,selectivity ratio,[1],79
same,IC50,[2],630 nM
same,IC50,[3]; [16],390 nM
same,selectivity ratio at 69 h,[4],215
O=C(NCCn1ccc(-c2cccc(F)c2)n1)N1CCCCC1,IC50,[3]; [16],50 nM
same,Activity,[5],Active
same,Activity,[6],Active
same,Activity,[7],Active
same,selectivity ratio at 69 h,[4],197
same,Activity,[8],Active
O=C(NCCn1ccc(-c2ccccc2)n1)N1CC[C@@H](F)C1,selectivity ratio,[1],63
same,IC50,[2],790 nM
same,IC50,[3]; [16],108 nM
same,selectivity ratio at 69 h,[4],732
CC(C)OC(=O)NCCn1ccc(-c2ccccc2)n1,IC50,[3]; [16],1000 nM
same,selectivity ratio at 69 h,[4],82
Cc1ccccc1-c1ccn(CCNC(=O)N2CCCCC2)n1,selectivity ratio,[1],158
same,IC50,[2],320 nM
same,IC50,[3]; [16],350 nM
same,selectivity ratio at 69 h,[4],240
c1ccc(CNCCn2ccc(-c3ccccc3)n2)cc1,IC50,[3],Not Active
O=C(NCCn1ccc(-c2ccc(F)c(F)c2)n1)N1CCCC1,selectivity ratio,[1],501
same,IC50,[2],100 nM
same,IC50,[3]; [16],22 nM
same,Activity,[5],Active
same,Stability,[9],Stable
same,Activity,[6],Active
same,solubility kinetic,[10],12.5 to 25 µg/mL
same,Activity,[7],Active
same,selectivity ratio at 69 h,[4],3630
same,Activity,[8],Active
COc1ccc(-c2ccn(CCNC(=O)N3CCCCC3)n2)cc1,selectivity ratio,[1],2
same,IC50,[2],25000 nM
same,IC50,[3]; [16],7100 nM
same,selectivity ratio at 69 h,[4],12
O=C(NCCn1ccc(-c2ccc(F)cc2)n1)N1CCCC1,selectivity ratio,[1],158
same,IC50,[2],320 nM
same,IC50,[3]; [16],75 nM
same,selectivity ratio at 69 h,[4],1060
CC(CNC(=O)N1CCCCC1)n1ccc(-c2ccccc2)n1 (stereo not given),selectivity ratio,[1],251
same,IC50,[2],200 nM
same,IC50,[3]; [16],230 nM
same,selectivity ratio at 69 h,[4],358
O=C(CCn1ccc(-c2ccccc2)n1)Nc1ccccc1,IC50,[3],Not Active
N#Cc1ccccc1-c1ccn(CCNC(=O)N2CCCCC2)n1,selectivity ratio,[1],4
same,IC50,[2],13000 nM
same,IC50,[3]; [16],4700 nM
same,selectivity ratio at 69 h,[4],18
O=C(NCCn1ccc(-c2ccc(F)cc2)n1)N1CCCCC1,IC50,[3]; [16],60 nM
same,Activity,[5],Active
same,Stability,[9],Stable
same,Activity,[6],Active
same,Activity,[7],Active
same,selectivity ratio at 69 h,[4],161
same,Activity,[8],Active
O=C(NCCn1ccc(-c2cccc(Cl)c2)n1)N1CCCCC1,selectivity ratio,[1],398
same,IC50,[2],130 nM
same,IC50,[3]; [16],130 nM
same,selectivity ratio at 69 h,[4],327
O=C(NCCn1ccc(-c2ccc(F)c(F)c2)n1)N1CCCCC1,IC50,[3]; [16],27 nM
same,IC50,[11],119 nM
same,selectivity ratio at 69 h,[4],2910
same,selectivity ratio,[12],616
N#Cc1ccc(-c2ccn(CCNC(=O)N3CCCCC3)n2)cc1,selectivity ratio,[1],1
same,IC50,[2],40000 nM
O=C(NCCn1ccc(-c2ccccc2)n1)c1ccccc1,selectivity ratio,[1],1
same,IC50,[2],50000 nM
same,IC50,[3]; [16],610 nM
same,selectivity ratio at 69 h,[4],102
CCN(CC)C(=O)NCCn1ccc(-c2ccccc2)n1,selectivity ratio,[1],16
same,IC50,[2],3200 nM
same,IC50,[3]; [16],2000 nM
same,selectivity ratio at 69 h,[4],42
O=C(NCCn1ccc(-c2ccccc2Cl)n1)N1CCCCC1,selectivity ratio,[1],398
same,IC50,[2],130 nM
same,IC50,[3]; [16],120 nM
same,selectivity ratio at 69 h,[4],361
O=C(NCCn1ccc(-c2ccccc2)n1)N1CCOCC1,selectivity ratio,[1],2
same,IC50,[2],25000 nM
same,IC50,[3]; [16],6600 nM
same,selectivity ratio at 69 h,[4],13
O=C(Cn1ccnc1[N+](=O)[O-])NCc1ccccc1,Activity,[13],Active
O=C(NCCn1ccc(-c2ccc(F)cc2F)n1)N1CCCCC1,IC50,[3]; [16],45 nM
same,selectivity ratio at 69 h,[4],1880
O=C(NCCn1ccc(-c2ccc(Cl)cc2)n1)N1CCCCC1,selectivity ratio,[1],50
same,IC50,[2],1000 nM
same,IC50,[3]; [16],1200 nM
same,selectivity ratio at 69 h,[4],35
Cc1ccc(-c2ccn(CCNC(=O)N3CCCCC3)n2)cc1,selectivity ratio,[1],5
same,IC50,[2],10000 nM
same,IC50,[3]; [16],5300 nM
same,selectivity ratio at 69 h,[4],16
CC(C)NC(=O)NCCn1ccc(-c2ccccc2)n1,IC50,[3]; [16],7500 nM
same,selectivity ratio at 69 h,[4],11
CC(C)(C)C(=O)NCCc1csc(-c2cccc(F)c2)n1,selectivity ratio,[1],27
same,IC50,[2],2300 nM
same,selectivity ratio,[14],> 96
same,IC50,[15],800 nM
O=C(NCCn1ccc(-c2ccccc2)n1)C1CCCC1,selectivity ratio,[1],16
same,IC50,[2],3200 nM
same,IC50,[3]; [16],1100 nM
same,selectivity ratio at 69 h,[4],39
O=C(NCCn1ccc(-c2ccc(F)cc2)n1)N1CC[C@H](F)C1,selectivity ratio,[1],398
same,IC50,[2],130 nM
same,IC50,[3]; [16],32 nM
same,Activity,[5],Active
same,Activity,[6],Active
same,Activity,[7],Active
same,selectivity ratio at 69 h,[4],2450
same,Activity,[8],Active
O=C(NCCn1ccc(-c2ccccc2F)n1)N1CCCCC1,IC50,[3]; [16],60 nM
same,Activity,[5],Active
same,Activity,[6],Active
same,Activity,[7],Active
same,selectivity ratio at 69 h,[4],185
same,Activity,[8],Active
O=C(NCCn1ccc(-c2ccc(F)cc2)n1)N1CC[C@@H](F)C1,selectivity ratio,[1],200
same,IC50,[2],250 nM
same,IC50,[3]; [16],86 nM
same,selectivity ratio at 69 h,[4],922
O=S(=O)(NCCn1ccc(-c2ccccc2)n1)c1ccccc1,selectivity ratio,[1],1
same,IC50,[2],50000 nM
same,IC50,[3],Not Active
O=C(NCCn1ccc(-c2ccc(F)c(F)c2)n1)N1CC[C@@H](F)C1,selectivity ratio,[1],501
same,IC50,[2],100 nM
same,IC50,[3]; [16],16 nM
same,Activity,[5],Active
same,Activity,[6],Active
same,Activity,[7],Active
same,selectivity ratio at 69 h,[4],4840
same,Activity,[8],Active
N#Cc1cccc(-c2ccn(CCNC(=O)N3CCCCC3)n2)c1,selectivity ratio,[1],126
same,IC50,[2],400 nM
same,IC50,[3]; [16],350 nM
same,selectivity ratio at 69 h,[4],236
COc1ccccc1-c1ccn(CCNC(=O)N2CCCCC2)n1,IC50,[3]; [16],2600 nM
same,selectivity ratio at 69 h,[4],32
